Fewer inactive variants are shown than the library holds.
B1: tRNA (parent)
chain: GUUCCGUUGGCGUAAUGGUAACGCGUCUCCCUCCUAAGGAGAAGACUGCGGGUUCGAGUCCCGUACGGAACG

Variants of: B1
Test: yeast fitness relative to wild type (ratio to wild type); higher = fitter; tRNA-Arg(CCU), competitive growth, 37 C, YPD
Method in brief: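 For this measurement, the tRNA-Arg(CCU) gene was varied by chemical synthesis at a 3% per-site mutation rate across 69 sites, and each variant was placed at the native genomic locus in Saccharomyces cerevisiae. The pooled strains went through a 24-hour competition in YPD at 37°C in six parallel replicates, with amplicons from start and end populations read by 100-nucleotide paired-end sequencing. Darwinian fitness relative to wild type followed from the change in each genotype's frequency. Genotypes needed ≥ 100 starting reads, and estimates < 0.5 were set to 0.5.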

Row | Variant | yeast fitness
1 | GUUCCGUUGGCGUAAAGGUAACGCGUCUCCCUCCUAAGGAGAAGACUGCGGGUUCGAGUCACGUAUGGCACG [U16A C61A C66U A69C] | 0.697
2 | GUUCCGUUGGCGUAAAGGUAACGCGUCUCCCUCAUCGGGAGAAGACUGCGGGUUCCAGUCCCGUAAGGAACG [U16A C34A A36C A37G G56C C66A] | ≤ 0.5
3 | GUUCCGUUGGCGUAAAGGUAACGCGUCUCCCUCCUAAGAAGAAGAUUGCGGGUUCGUGUCCCGUAUGGAACG [U16A G39A C46U A57U C66U] | ≤ 0.5
4 | GUUCCGUUGGCGUAAAGGUAACGCGUCUCCCUCCUAAGGAGAAAACUGCGGGUUCGAGUCCCGUACGGAACG [U16A G44A] | 0.999
5 | GUUCCGUUGGCGUAAAGGUAACGCGUCUCCCUCCUAAGGAGAACACUGCGGGUUCGAGUCCCGUACGGAACG [U16A G44C] | 0.751
6 | GUUCCGUUGGCGUAAAGGUAACGCGUCUCCCUCCUAAGGAGAAGACUGUGGGUUCGAGUCCCGUACGGAACG [U16A C49U] | 0.946
7 | GUUCCGUUGGCGUAAAGGUAACGCGUCUCCCUCCUAAGGAGAAGACUGCGGGUUCGAGUUCCGUACGGAACG [U16A C60U] | 0.805
8 | GUUCCGUUGGCGUAAAGGUAACGCGUCUCCCUCAUAAGGAGAAGACUGCGGGUUCGAGUCCCGCACGGAACG [U16A C34A U64C] | 0.513
9 | GUUCCGUUGGCGUAAAGGUAACGCGUCUCCCUCCUAAAGAGAAGACUGCGGGUUCGAGUCCAGUACGGUACG [U16A G38A C62A A69U] | ≤ 0.5
10 | GUUCCGUUGGCGUAAAGGUAACGCGUCUCACUCCUAAGGAGCAGACUGCGGGUUCGAGUCCCGUACGGAACG [U16A C30A A42C] | 0.558
11 | GUUCCGUUGGCGUAAAGGUAACGCGUCUCCCUCCUAAGCAGAAGACUGCGGGUUCGAGUCCCGUACGGAACG [U16A G39C] | 0.646
12 | GUUCCGUUGGCGUAAAGGUAACGCGUCUCCCUCCUAAGGAAAAGACUGCGGGUUCGAGUCCCGUACGGCACG [U16A G41A A69C] | 0.631
13 | GUUCCGUUGGCGUAAAGGUAACGCGUCUGCGUCCUAAGGAGAAGACUGCGGGUUCGAGUCCUGUACGGCACG [U16A C29G C31G C62U A69C] | ≤ 0.5
14 | GUUCCGUUGGCGUAAAGGUAACGCGUCUCCCUCAUAAGGUGAAAACUGCGGGUUCGAGUCCCGUACGGAACG [U16A C34A A40U G44A] | ≤ 0.5
15 | GUUCCGUUGGCGUAAACGUAACGCGUCUCCCUCCUAAGGAGAUGCAUGCGGGUUCGAGUCCCGUACGGAACG [U16A G17C A43U A45C C46A] | 0.613
16 | GUUCCGUUGGCGUAAAGGUAACGCGUCUCCCUCCUAAGAAGAAGAUUGCGGGUUCGUGUCCCGUACAGAACG [U16A G39A C46U A57U G67A] | ≤ 0.5
17 | GUUCCGUUGGCGUAAAGGUAACGCGUGUCCCUCCUAAGGAGAAGACUGCGGGUUCGAGUCCCGUACGGAACG [U16A C27G] | 0.548
18 | GUUCCGUUGGCGUAAAGGUAACGCGUCUCCAUCCUAAGGAGAAGACUGCGGGUUCGAGUCCCGUACGGUACG [U16A C31A A69U] | 0.62
19 | GUUCCGUUGGCGUAAAAGUAAGGCGUCUCCCUCCUAAGGAGAAGACUGCGGGUUCGAGUCUCGUACGGAACG [U16A G17A C22G C61U] | ≤ 0.5

Row | Variant | yeast fitness
20 | GUUCCGUUGGCGUAAAGGUAACGCGUGUCCCUCCUAAGGAGUAGACUGCGGGCUCGAGUCCCGUACGGAACG [U16A C27G A42U U53C] | ≤ 0.5
21 | GUUCCGUUGGCGUAAAGGUAACGCGUCUCGCUCGUAAGGAGUAGACUGCGGGUUCGAGUCCCGUAUGGAACG [U16A C30G C34G A42U C66U] | ≤ 0.5
22 | GUUCCGUUGGCGUAAAGGUAACGCGUCUCGCUCCUACGGAGAAGACUGCGGGUUCGAGUCCCGUACGGAACG [U16A C30G A37C] | ≤ 0.5
23 | GUUCCGUUGGCGUAAAGGUAACGCGUCUCCCUAAUAAGGAGAAGACUGCGGGUUCGAGUCCAGUACGGAACG [U16A C33A C34A C62A] | ≤ 0.5
24 | GUUCCGUUGGCGUAAAGGUAACGCGUCUCCCUUCUAAGGAGAAGGCUGAGGGAUCGAGUCCCGUACGGAACG [U16A C33U A45G C49A U53A] | ≤ 0.5
25 | GUUCCGUUGGCGUAAACGUAACGCGUCUCCCUCCUAAGGAGAUGCAUGCGGGUUCGAGUCCGGUACGGAACG [U16A G17C A43U A45C C46A C62G] | ≤ 0.5
26 | GUUCCGUUGGCGUAAAGGUAACGCGUGUCCCUCCUAAGGAGAAGAGUGCGGGUUCGAGUCCCGUACAGAACG [U16A C27G C46G G67A] | 0.505
27 | GUUCCGUUGGCGUAAAGGUAACGCGUCUCCAUGCUAAAGAGAAGACUGCGGGUUCGAGUCCCGUAUGGAACG [U16A C31A C33G G38A C66U] | ≤ 0.5
28 | GUUCCGUUGGCGUAAAGGUAACGCGUCUCCCUCCUAAGGAGAAGACUGCGGGUUCGAGUCCUGUACGGGACG [U16A C62U A69G] | 0.922
29 | GUUCCGUUGGCGUAAAGGUAACGCGUCUCCCUCCUAAGGAGAAGACUGCGGGUUCGAGUGGCGUACGCAACG [U16A C60G C61G G68C] | ≤ 0.5
30 | GUUCCGUUGGCGUAAAGGUAACGCGUCUCGCUCGUAAGGAGUAGACUGCGGAUUCGCGUCCCGUGCGGAACG [U16A C30G C34G A42U G52A A57C A65G] | ≤ 0.5
31 | GUUCCGUUGGCGUAAAAGUAACGCGUCUCCCUCUUAAGGAGAAGACUGCGGGUUCGAGUCCCGUAUGGAUCG [U16A G17A C34U C66U A70U] | ≤ 0.5
32 | GUUCCGUUGGCGUAAAGCUGAUGCGUCUCCCUCCUAAGGAGAAGACUGCGGGUGAGAGUCCCGUACGGAACG [U16A G18C A20G C22U U54G C55A] | 0.512
33 | GUUCCGUUGGCGUAAAGGUAACGCGUCUCCCUCCUAAGGAGAAGACUGCGGGUUCGAGUACUGUACGGAACG [U16A C60A C62U] | 0.609
34 | GUUCCGUUGGCGUAAAGGUAACGCGUCUCCCUCUUAAGGAGAAGACUGCGGGUCCGAGUCCCGUACGGAACG [U16A C34U U54C] | ≤ 0.5
35 | GUUCCGUUGGCGUAAAGGUAACGCGUCUGUCUCCUAAGGUGAAGACUGCGGGUUCGAGUCCCGUACGGAACG [U16A C29G C30U A40U] | ≤ 0.5
36 | GUUCCGUUGGCGUAAAGGUAACACGUCUCCCUACUAAGGAGAAGACUGCGGGUUCGAGUCCCGUACGGAACG [U16A G23A C33A] | 0.644
37 | GUUCCGUUGGCGUAAAGGUAACGCGUCUCCCUCCUAAGGAGAAGAUUGCGCGUUCGAGUCCCGUACGGAACG [U16A C46U G51C] | 0.769
